B1: BMP-7: Bone Morphogenetic Protein ligand provided by Stryker Biotech; BMPR-II ligand (protein)
chain: STGSKQRSQNRSKTPKNQEALRMANVAENSSSDQRQACKKHELYVSFRDLGWQDWIIAPEGYAAYYCEGECAFPLNSYMNATNHAIVQTLVHFINPETVPKPCCAPTQLNAISVLYFDDSSNVILKKYRNMVVRACGCH
B2: S107P: BMPR-II ECD naturally occurring single-amino-acid-substitution mutant S107P (protein)
chain: ASQNQERLCAFKDPYQQDLGIGESRISHENGTILCSKGSTCYGLWEKSKGDINLVKQGCWSHIGDPQECHYEECVVTTTPPPIQNGTYRFCCCSTDLCNVNFTENFPPPDTTPLSPPHSFNRDET
modifications: left off: TRX, N-terminal, cleaved | His6, C-terminal, state not stated
B3: BMPR-II Wild type: human recombinant BMPR-II receptor extracellular domain (ECD), wild type, expressed in E. coli (protein)
chain: ASQNQERLCAFKDPYQQDLGIGESRISHENGTILCSKGSTCYGLWEKSKGDINLVKQGCWSHIGDPQECHYEECVVTTTPPSIQNGTYRFCCCSTDLCNVNFTENFPPPDTTPLSPPHSFNRDET
modifications: left off: TRX, N-terminal, cleaved | His6, C-terminal, state not stated
B4: ActR-IIB Wild type: human recombinant ActR-IIB receptor extracellular domain (ECD), wild type, expressed in E. coli (protein, UniProt Q13705 19-137, looked up)
extracellular domain: SGRGEAETRECIYYNANWELERTNQSGLERCEGEQDKRLHCYASWRNSSGTIELVKKGCWLDDFNCYDRQECVATEENPQVYFCCCEGNFCNERFTHLPEAGGPEVTYEPPPTAPTLLT
modifications: extracellular domain
B5: Y40G: BMPR-II ECD single-amino-acid-substitution mutant Y40G (protein)
chain: ASQNQERLCAFKDPGQQDLGIGESRISHENGTILCSKGSTCYGLWEKSKGDINLVKQGCWSHIGDPQECHYEECVVTTTPPSIQNGTYRFCCCSTDLCNVNFTENFPPPDTTPLSPPHSFNRDET
modifications: left off: TRX, N-terminal, cleaved | His6, C-terminal, state not stated
B6: Y40P: BMPR-II ECD single-amino-acid-substitution mutant Y40P (protein)
chain: ASQNQERLCAFKDPPQQDLGIGESRISHENGTILCSKGSTCYGLWEKSKGDINLVKQGCWSHIGDPQECHYEECVVTTTPPSIQNGTYRFCCCSTDLCNVNFTENFPPPDTTPLSPPHSFNRDET
modifications: left off: TRX, N-terminal, cleaved | His6, C-terminal, state not stated
B7: Y40Q: BMPR-II ECD single-amino-acid-substitution mutant Y40Q (protein)
chain: ASQNQERLCAFKDPQQQDLGIGESRISHENGTILCSKGSTCYGLWEKSKGDINLVKQGCWSHIGDPQECHYEECVVTTTPPSIQNGTYRFCCCSTDLCNVNFTENFPPPDTTPLSPPHSFNRDET
modifications: left off: TRX, N-terminal, cleaved | His6, C-terminal, state not stated
B8: Y40R: BMPR-II ECD single-amino-acid-substitution mutant Y40R (protein)
chain: ASQNQERLCAFKDPRQQDLGIGESRISHENGTILCSKGSTCYGLWEKSKGDINLVKQGCWSHIGDPQECHYEECVVTTTPPSIQNGTYRFCCCSTDLCNVNFTENFPPPDTTPLSPPHSFNRDET
modifications: left off: TRX, N-terminal, cleaved | His6, C-terminal, state not stated
B9: G47N: BMPR-II ECD naturally occurring single-amino-acid-substitution mutant G47N (protein)
chain: ASQNQERLCAFKDPYQQDLGINESRISHENGTILCSKGSTCYGLWEKSKGDINLVKQGCWSHIGDPQECHYEECVVTTTPPSIQNGTYRFCCCSTDLCNVNFTENFPPPDTTPLSPPHSFNRDET
modifications: left off: TRX, N-terminal, cleaved | His6, C-terminal, state not stated

Key:
[1] = system: BMP-7-stimulated OC promoter activity in fetal rat calvaria (FRC) cells; assay: Osteocalcin promoter-Luciferase; format: cell-based; details: BMP-7 alone, 6 nM
Method in brief: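 Primary fetal rat calvaria cells were grown in αMEM+10% FBS and transfected with an OC promoter-luciferase plasmid via FuGENE 6 in OPTI medium with 8 U hyaluronidase. After 5 h, fresh medium was added overnight. Cells were then treated 24 h with 6 nM BMP-7, alone or with 20-fold molar excess soluble receptor ECD. Luciferase was read in lysates; mean±SEM of three independent measurements.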

Energy transfer = format: binding; details: value in parenthesis
Method in brief: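 Human receptor ECDs (wild-type, mutants, chimeras) were made as TRX/His-tag fusions in E. coli BL21(DE3), cut with thrombin, and purified by Ni-NTA, gel filtration and C18. Protein was quantified by A280. bis-ANS was diluted from a 10 mM DMF stock into 50 mM Tris-HCl pH 7.5, 150 mM NaCl. Tryptophan was excited at 295 nm, emission read 310–600 nm at 25°C, and K′ derived from energy transfer to bis-ANS, normalized to wild-type.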

[2] = bis-ANS fluorescence titration of receptor ECDs; format: binding; details: value in parenthesis
Method in brief: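 Receptor ECDs were expressed in E. coli as TRX/His-tag fusions, thrombin-cleaved, and purified (Ni-NTA, gel filtration, C18), then quantified by A280. bis-ANS was diluted from a 10 mM DMF stock into 50 mM Tris-HCl pH 7.5, 150 mM NaCl and titrated against fixed protein. Peak fluorescence versus dye concentration was fitted to a Hill equation for apparent K′, normalized to wild-type.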

Molecule	Stimulation of OC promoter activity beyond the empty plasmid control [1]	Relative K′ of bis-ANS (energy transfer), normalized to wild-type (Energy transfer)	Relative K′ of bis-ANS (Hill Eq.), normalized to wild-type [2]
B1	14 fold		
B2		0.9	1.0
B3		1.0	1.0
B4		1.0	1.0
B5		0.6	0.3
B6		1.6	1.8
B7		1.9	2.4
B8		0.9	1.1
B9		2.3	2.9

Source: PMC3481545 (Biochemistry, 2012)
